Experimental data reported in ChEMBL document CHEMBL3758120, “Synthesis and Mechanism Studies of 1,3-Benzoazolyl Substituted Pyrrolo[2,3-b]pyrazine Derivatives as Nonintercalative Topoisomerase II Catalytic Inhibitors” (J Med Chem, 2016).
pIC50: −log10 of the molar value. Activity calls are given as the source filed them. The rule behind the calls is not given here.

Columns and labels:
[1] = tested on: HL-60; assay: Induction of apoptosis in human HL60 cells assessed as viable cells at 2 uM after 12 hrs by annexin V-FITC/propidium iodide staining-based flow cytometric analysis (reference value: 99.12 to 99.33%); format: functional; conditions: HL-60, 12 h, read-out: Activity
Procedure, shortened: (§1)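 HL-60 cells at 5.0 × 10^5 cells/ml treated for 12 h (0.5–2 μM) or 24 h (0.25–1 μM), washed twice in cold PBS, resuspended in binding buffer, stained with annexin V-FITC and propidium iodide for 15 min in the dark, analysed by flow cytometry within 1 h; quadrants define live, early and late apoptotic cells. Three repeats.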

[2] = tested on: HL-60; assay: Induction of apoptosis in human HL60 cells assessed as late apoptotic cells at 0.5 uM after 12 hrs by annexin V-FITC/propidium iodide staining-based flow cytometric analysis (reference value: 0.17 to 0.18%); format: functional; procedure, shortened: as §1
[3] = tested on: HL-60; assay: Induction of apoptosis in human HL60 cells assessed as dead cells at 0.5 uM after 24 hrs by annexin V-FITC/propidium iodide staining-based flow cytometric analysis (reference value: 0.12%); format: functional
[4] = tested on: HL-60; assay: Induction of apoptosis in human HL60 cells assessed as early apoptotic cells at 0.25 uM after 24 hrs by annexin V-FITC/propidium iodide staining-based flow cytometric analysis (reference value: 0.5%); format: functional; procedure, shortened: as §1
[5] = target: DNA topoisomerase 2-alpha (Homo sapiens, UniProt P11388); assay: Inhibition of purified human topoisomerase 2 catalytic activity using supercoiled pBR322 DNA as substrate assessed as inhibition of etoposide-induced linear DNA formation at 20 uM pre-incubated before etoposide addition by agarose gel electrophoresis
Chain of DNA topoisomerase 2-alpha (P11388 whole entry): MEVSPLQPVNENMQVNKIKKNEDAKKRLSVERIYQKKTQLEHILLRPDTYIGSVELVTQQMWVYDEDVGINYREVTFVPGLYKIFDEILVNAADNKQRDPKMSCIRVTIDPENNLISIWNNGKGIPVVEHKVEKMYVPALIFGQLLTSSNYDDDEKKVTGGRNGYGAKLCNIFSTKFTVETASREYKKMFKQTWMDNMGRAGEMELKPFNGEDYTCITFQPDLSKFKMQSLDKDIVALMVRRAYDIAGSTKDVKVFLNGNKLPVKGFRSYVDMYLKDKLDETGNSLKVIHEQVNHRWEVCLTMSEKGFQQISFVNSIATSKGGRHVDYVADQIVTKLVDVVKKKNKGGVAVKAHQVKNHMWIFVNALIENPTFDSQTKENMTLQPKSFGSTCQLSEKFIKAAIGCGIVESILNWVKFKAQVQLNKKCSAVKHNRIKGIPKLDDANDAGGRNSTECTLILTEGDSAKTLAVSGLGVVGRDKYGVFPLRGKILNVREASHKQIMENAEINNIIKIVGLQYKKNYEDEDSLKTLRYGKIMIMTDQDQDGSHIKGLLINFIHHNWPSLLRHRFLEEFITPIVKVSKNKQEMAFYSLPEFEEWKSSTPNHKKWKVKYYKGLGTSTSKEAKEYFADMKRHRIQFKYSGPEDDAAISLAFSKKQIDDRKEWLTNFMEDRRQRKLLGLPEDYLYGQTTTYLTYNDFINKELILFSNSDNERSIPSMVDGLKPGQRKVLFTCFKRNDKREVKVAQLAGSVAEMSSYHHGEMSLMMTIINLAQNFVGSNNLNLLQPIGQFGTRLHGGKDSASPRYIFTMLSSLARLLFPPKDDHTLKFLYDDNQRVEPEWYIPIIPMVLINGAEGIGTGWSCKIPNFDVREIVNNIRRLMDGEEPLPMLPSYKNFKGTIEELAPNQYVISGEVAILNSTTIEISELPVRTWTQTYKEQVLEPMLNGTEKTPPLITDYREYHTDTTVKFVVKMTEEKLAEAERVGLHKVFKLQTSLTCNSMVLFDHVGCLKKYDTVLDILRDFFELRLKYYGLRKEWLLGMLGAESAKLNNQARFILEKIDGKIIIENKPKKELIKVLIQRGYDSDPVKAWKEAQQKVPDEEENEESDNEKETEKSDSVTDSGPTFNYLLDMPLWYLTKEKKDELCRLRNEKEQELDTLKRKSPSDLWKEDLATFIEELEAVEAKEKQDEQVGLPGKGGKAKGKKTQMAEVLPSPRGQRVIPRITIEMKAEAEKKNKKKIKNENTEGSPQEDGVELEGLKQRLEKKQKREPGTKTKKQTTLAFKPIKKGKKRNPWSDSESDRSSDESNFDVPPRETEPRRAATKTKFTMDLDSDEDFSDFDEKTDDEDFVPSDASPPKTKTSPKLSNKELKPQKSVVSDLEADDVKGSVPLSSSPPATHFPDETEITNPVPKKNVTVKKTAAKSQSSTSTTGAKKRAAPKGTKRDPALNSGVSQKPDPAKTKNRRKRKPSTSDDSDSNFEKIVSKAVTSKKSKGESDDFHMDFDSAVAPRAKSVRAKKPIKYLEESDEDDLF
Procedure, shortened: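 Human Topo II (6 units) with 0.1 μg supercoiled pBR322 in 50 mM Tris-HCl pH 8.0, 150 mM NaCl, 10 mM MgCl2, 2 mM ATP, 0.5 mM DTT, 30 μg/ml BSA; compounds at 20 μM, etoposide 100 μM. After 6 min at 37 °C, complexes trapped with SDS then EDTA, proteinase K 30 min at 45 °C, heated 72 °C 2 min, run on 1% agarose; linear DNA scored. Antagonism tested by compound pretreatment before etoposide.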

[6] = target: T1, DNA topoisomerase 1 (Homo sapiens) (UniProt P11387); assay: Inhibition of recombinant human topoisomerase 1 assessed as interacaltion of pBR322 DNA at 50 uM pre-incubated with DNA followed by incubation with enzyme for 30 mins by agarose gel electrophoresis
T1 sequence (whole entry): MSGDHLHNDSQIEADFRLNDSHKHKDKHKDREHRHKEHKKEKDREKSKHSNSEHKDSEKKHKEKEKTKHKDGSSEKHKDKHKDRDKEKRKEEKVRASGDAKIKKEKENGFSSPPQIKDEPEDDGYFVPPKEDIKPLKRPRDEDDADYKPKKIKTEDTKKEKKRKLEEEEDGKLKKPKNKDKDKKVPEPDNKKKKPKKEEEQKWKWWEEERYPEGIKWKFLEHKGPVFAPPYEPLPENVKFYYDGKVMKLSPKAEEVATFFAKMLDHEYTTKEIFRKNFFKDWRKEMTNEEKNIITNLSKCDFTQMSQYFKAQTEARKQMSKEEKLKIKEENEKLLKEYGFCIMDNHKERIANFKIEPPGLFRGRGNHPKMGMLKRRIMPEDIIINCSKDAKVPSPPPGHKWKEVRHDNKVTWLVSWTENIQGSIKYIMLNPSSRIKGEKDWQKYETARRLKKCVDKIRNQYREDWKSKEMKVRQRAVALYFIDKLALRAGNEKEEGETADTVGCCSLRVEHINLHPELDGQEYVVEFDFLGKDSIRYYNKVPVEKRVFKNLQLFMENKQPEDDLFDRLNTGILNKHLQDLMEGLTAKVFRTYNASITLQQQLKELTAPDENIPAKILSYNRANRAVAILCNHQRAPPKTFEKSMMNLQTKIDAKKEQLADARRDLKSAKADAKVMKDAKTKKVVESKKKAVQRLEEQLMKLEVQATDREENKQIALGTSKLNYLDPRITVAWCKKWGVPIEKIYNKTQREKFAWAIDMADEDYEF
Procedure, shortened: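 Supercoiled pBR322 first relaxed with Topo I in 50 mM Tris-HCl pH 7.5, 50 mM KCl, 10 mM MgCl2, 0.5 mM DTT, 0.1 mM EDTA, 30 μg/ml BSA. 0.1 μg relaxed DNA preincubated with compound 10 min at room temperature, then Topo I (1 unit) added for 30 min at 37 °C; phenol-chloroform extracted, SDS/EDTA stop, 1% agarose 1 h at 90 V; ethidium bromide as intercalator reference.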

[7] = tested on: HL-60; assay: Induction of apoptosis in human HL60 cells assessed as late apoptotic cells at 0.25 uM after 24 hrs by annexin V-FITC/propidium iodide staining-based flow cytometric analysis (reference value: 1.64%); format: functional; procedure, shortened: as §1
[8] = tested on: HL-60; assay: Induction of apoptosis in human HL60 cells assessed as viable cells at 1 uM after 12 hrs by annexin V-FITC/propidium iodide staining-based flow cytometric analysis (reference value: 99.12 to 99.33%); format: functional; conditions: HL-60, 12 h, read-out: Activity; procedure, shortened: as §1
[9] = tested on: HL-60; assay: Induction of apoptosis in human HL60 cells assessed as early apoptotic cells at 0.5 uM after 12 hrs by annexin V-FITC/propidium iodide staining-based flow cytometric analysis (reference value: 0.38 to 0.55%); format: functional; procedure, shortened: as §1
[10] = tested on: HEK293; assay: Cytotoxicity against HEK293 cells after 48 hrs by MTT assay; format: cell-based; conditions: Homo sapiens, HEK293, 48 h
[11] = Antiproliferative activity against human HL60 cells after 48 hrs by MTT assay; format: functional, cell-based; conditions: HL-60, 48 h
Procedure, shortened: (§2)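 Cells seeded at 5000 per well and left overnight, then exposed to increasing concentrations (0-50 μM) for 48 h. […] HL-60/MX2 is a mitoxantrone-selected HL-60 derivative with reduced Topo IIα/β.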

[12] = tested on: HL-60; assay: Induction of apoptosis in human HL60 cells assessed as early apoptotic cells at 1 uM after 12 hrs by annexin V-FITC/propidium iodide staining-based flow cytometric analysis (reference value: 0.38 to 0.55%); format: functional; procedure, shortened: as §1
[13] = tested on: HeLa; assay: Antiproliferative activity against human HeLa cells after 48 hrs by MTT assay; format: functional, cell-based; procedure, shortened: as §2
[14] = tested on: HL-60; assay: Induction of apoptosis in human HL60 cells assessed as early apoptotic cells at 1 uM after 24 hrs by annexin V-FITC/propidium iodide staining-based flow cytometric analysis (reference value: 0.5%); format: functional; procedure, shortened: as §1
[15] = Antiproliferative activity against human HL60/MX2 cells after 48 hrs by MTT assay; format: functional, cell-based; conditions: HL60/MX2, 48 h; procedure, shortened: as §2
[16] = tested on: HL-60; assay: Induction of apoptosis in human HL60 cells assessed as viable cells at 0.5 uM after 12 hrs by annexin V-FITC/propidium iodide staining-based flow cytometric analysis (reference value: 99.12 to 99.33%); format: functional; conditions: HL-60, 12 h, read-out: Activity; procedure, shortened: as §1
[17] = tested on: HL-60; assay: Induction of apoptosis in human HL60 cells assessed as early apoptotic cells at 2 uM after 12 hrs by annexin V-FITC/propidium iodide staining-based flow cytometric analysis (reference value: 0.38 to 0.55%); format: functional; procedure, shortened: as §1
[18] = tested on: HL-60; assay: Induction of apoptosis in human HL60 cells assessed as late apoptotic cells at 0.5 uM after 24 hrs by annexin V-FITC/propidium iodide staining-based flow cytometric analysis (reference value: 1.64%); format: functional; procedure, shortened: as §1

## CCN(CC)CCCCn1c(N)c(-c2nc3ccccc3[nH]2)c2nc(C#N)c(C#N)nc21
[1]
  viability at 2 µM: 45.3%
[2]
  Activity: 0.21%
[3]
  Activity: 0.43%
[4]
  Activity: 0.35%
[5]
  inhibition: Active
[6]
  inhibition: inactive
[7]
  Activity: 0.41%
[8]
  viability at 1 µM: 97.2%
[9]
  Activity: 0.35%
[10]
  pIC50: 5.27
[11]
  pIC50: 6.34
[12]
  Activity: 1.39%
[13]
  pIC50: 5.00
[14]
  Activity: 9.38%
[15]
  pIC50: 5.81
[16]
  viability at 0.5 µM: 99.3%
[17]
  Activity: 6.62%
[18]
  Activity: 17.65%

## CN(C)CCCCn1c(N)c(-c2nc3ccccc3[nH]2)c2nc(C#N)c(C#N)nc21
[1]
  viability at 2 µM: 28.1%
[2]
  Activity: 0.21%
[3]
  Activity: 2.28%
[4]
  Activity: 0.54%
[5]
  inhibition: Active
[6]
  inhibition: inactive
[7]
  Activity: 0.42%
[8]
  viability at 1 µM: 98.7%
[9]
  Activity: 0.46%
[10]
  pIC50: 5.38
[11]
  pIC50: 6.37
[12]
  Activity: 0.82%
[13]
  pIC50: 4.95
[14]
  Activity: 0.53%
[15]
  pIC50: 5.75
[16]
  viability at 0.5 µM: 99.3%
[17]
  Activity: 5.8%
[18]
  Activity: 79.38%
